The record followed here is ChEMBL document CHEMBL1124929, “Indolo[2,1-a]isoquinolines. Syntheses, steroid hormone receptor binding affinities, and cytostatic activity” (1990).

One may read the T/C as the result in the treated group divided by that in the control group, in per cent. Usually inhibition stands for how much of the control response was suppressed.

Test [1] has as its system MDA-MB-231. The experiment in a line: Cytostatic effect on hormone-independent MDA-MB 231 human breast cancer cell proliferation at5x10E-6M. The test is classed as functional. Put shortly: (§1)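 Cells were plated at about 2 × 10⁴ per well in six-well dishes. MCF-7 cells were grown in modified improved MEM with 5% NCS, switched to charcoal-treated NCS two weeks before the test, and exposed for 5 days with a re-dose on day 4. MDA-MB 231 cells were grown in McCoy 5a with 10% NCS and exposed for 2 days. Compounds were given 1 day after plating in 0.1% DMSO, with DMSO-matched controls. Read-out was cell number as % T/C, mean of three experiments with six dishes.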

The target in test [2] is Estrogen receptor (Bos taurus) (UniProt Q9XSB5+P49884). In words: Relative binding affinity(RBA) for 50% displacement of [3H]-estradiol from Estrogen receptor compared to 17-beta-estradiol. The class given is protein assay. Put shortly:
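Receptor source was calf uterine cytosol (105000g supernatant, 3 mg/mL protein in assay). Buffers were Tris/EDTA pH 7.4, with NaN₃ for ER, molybdate/glycerol for AR, and sucrose for PR. Tracers were 1 nM [³H]estradiol, [³H]mibolerone or [³H]Org 2058. Incubation was at 0–4 °C for 16 h (ER) or 2 h (AR, PR), with 4–6 competitor concentrations. Nonspecific binding used 2 µM of the unlabeled hormone. Separation was by dextran-coated charcoal. RBA is the ratio of IC50 values for hormone and compound ×100, mean of two triplicate experiments.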
(In general: Loss of bound radioactivity is the signal in a displacement assay; it reports binding, not function.)

For test [3], the target named is T1, Estrogen receptor (Mus musculus) (UniProt O08537+P19785). The experiment in a line: Inhibition of 0.4 ug estrone-stimulated uterine growth in mice at 2 ug subcutaneous dose. The class given is functional. Put shortly:
(§2)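 Immature 20-day-old female NMRI mice received sc injections on three consecutive days. Each injection held 0.4 µg estrone plus the compound in PEG/saline 1:1. […] Significance was tested by Mann-Whitney U test.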

Test [4] concerns MDA-MB-231. In words: Cytostatic effect on hormone-independent MDA-MB 231 human breast cancer cell proliferation at 1x10E-5 M. The class given is functional. Put shortly: as §1
Test [5] has as its target T1, Estrogen receptor (Mus musculus). In words: Inhibition of 0.4 ug estrone-stimulated uterine growth in mice at 125 ug subcutaneous dose; p<0.01. The class given is functional. In outline:
as §2

Test [6] concerns MCF7. In words: Effect on [3H]thymidine incorporation into MCF-7 human breast cancer cells at 1x10E-7M. The class given is functional. Put shortly: (§3)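 Cells were seeded at ~2 × 10⁴ per well, treated from the next day in 0.1% DMSO, with DMSO controls. MCF-7 cells were held in charcoal-stripped NCS for 2 weeks, treated for 5 days and re-dosed on day 4. MDA-MB 231 cells were grown in McCoy 5a/10% NCS and treated for 2 days. At the end, 1 µCi [³H]thymidine per well was added for 2 h. Result is % T/C, mean of three experiments × six dishes.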
(In general: Dividing cells build labelled thymidine or BrdU into new DNA.)

For test [7], the target named is T1, Estrogen receptor (Mus musculus). The experiment in a line: (§4) Estrogenic activity in uterotrophic assay in immature mice at 2 ug subcutaneous dose. The test is classed as functional. Put shortly:
(§5)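 Immature female NMRI mice, 20 days old, in groups of 6-10, were dosed sc once daily for three consecutive days. Compounds were given in PEG/0.9% saline 1:1; vehicle controls were included. Animals were killed 24 h after the last dose. Uteri were fixed in Bouin solution and the effect was taken as uterine dry weight (mg)/body weight (g) ×100, given as mean ± SD.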

The subject of test [8] is MDA-MB-231. The experiment in a line: Effect on [3H]thymidine incorporation into MDA-MB 231 human breast cancer cells at 5x10E-6M. The test is classed as functional. Put shortly:
as §3

Test [9] deals with T1, Estrogen receptor (Mus musculus). The experiment in a line: Estrogenic activity in uterotrophic assay in immature mice at 10.0 ug subcutaneous dose. The class given is functional. Put shortly: as §5
Test [10] concerns MDA-MB-231. In words: Effect on [3H]thymidine incorporation into MDA-MB 231 human breast cancer cells at 1x10E-5 M. The test is classed as functional. In outline:
as §3

Test [11] has as its system MCF7. In words: Effect on [3H]thymidine incorporation into MCF-7 human breast cancer cells at 1x10E-5 M. The test is classed as functional. Put shortly: as §3
Test [12] relates to MCF7. The experiment in a line: Effect on hormone-dependent MCF-7 human breast cancer cell proliferation at 1x10E-5 M. The class given is functional. In outline:
as §1

For test [13], the target named is T1, Estrogen receptor (Mus musculus). The test is described as §4. The test is classed as functional. Put shortly: as §5
The source holds these as a separate data set.

Test [14] has as its system MCF7. The experiment in a line: Effect on hormone-dependent MCF-7 human breast cancer cell proliferation at 1x10E-6M. The class given is functional. In outline: as §1
The target of test [15] is T1, Estrogen receptor (Mus musculus). In words: Estrogenic activity in uterotrophic assay in immature mice at 250 ug subcutaneous dose. The test is classed as functional. In outline: as §5
Test [16] shares this target. In words: Inhibition of 0.4 ug estrone-stimulated uterine growth in mice at 250 ug subcutaneous dose. The class given is functional. Put shortly: as §2
The target in test [17] is T2, Androgen receptor (Mus musculus) (UniProt P19091).
T2 sequence (whole entry): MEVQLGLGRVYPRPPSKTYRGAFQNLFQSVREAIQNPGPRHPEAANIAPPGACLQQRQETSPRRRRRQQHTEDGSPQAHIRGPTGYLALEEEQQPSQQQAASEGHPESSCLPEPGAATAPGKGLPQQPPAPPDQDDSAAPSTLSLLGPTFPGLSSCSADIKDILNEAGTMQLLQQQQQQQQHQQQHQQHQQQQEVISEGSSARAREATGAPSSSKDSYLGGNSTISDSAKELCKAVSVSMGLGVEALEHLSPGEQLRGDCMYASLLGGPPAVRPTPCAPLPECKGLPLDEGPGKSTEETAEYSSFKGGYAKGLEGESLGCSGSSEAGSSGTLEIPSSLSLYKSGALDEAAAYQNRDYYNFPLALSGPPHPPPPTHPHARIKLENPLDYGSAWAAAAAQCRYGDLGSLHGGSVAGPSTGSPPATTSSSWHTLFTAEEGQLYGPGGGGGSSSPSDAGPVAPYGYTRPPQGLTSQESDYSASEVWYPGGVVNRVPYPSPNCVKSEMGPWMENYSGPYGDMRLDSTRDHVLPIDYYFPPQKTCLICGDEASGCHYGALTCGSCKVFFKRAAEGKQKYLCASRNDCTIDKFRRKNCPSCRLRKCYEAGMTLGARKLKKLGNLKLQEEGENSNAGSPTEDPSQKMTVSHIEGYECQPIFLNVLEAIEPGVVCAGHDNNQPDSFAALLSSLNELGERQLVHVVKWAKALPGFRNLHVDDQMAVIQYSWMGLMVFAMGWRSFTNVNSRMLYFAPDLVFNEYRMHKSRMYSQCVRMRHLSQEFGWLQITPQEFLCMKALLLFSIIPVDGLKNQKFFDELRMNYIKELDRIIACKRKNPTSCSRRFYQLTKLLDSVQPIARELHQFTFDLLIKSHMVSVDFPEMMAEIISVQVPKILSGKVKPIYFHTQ
The experiment in a line: Relative effect on seminal vesicle weight in adult and castrated mice at 10 ug dose. The class given is functional, tissue-based. In outline: (§6)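 Adult male mice, 23–25 g, six per group, were used intact or castrated via the scrotal route under ether 5 days before the test. Castrates received 0.3 mg testosterone propionate daily. Compounds were injected daily in olive oil for nine days. Seminal vesicles were taken 24 h later, fixed in Bouin solution, dried overnight at 100 °C and weighed. Result is organ mg/body g ×100; % inhibition = [1 − treated/control] × 100.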

Test [18] deals with T2, Androgen receptor (Mus musculus). The experiment in a line: Relative effect on seminal vesicle weight in adult and castrated mice supplemented with 0.3 mg TP at 1000 ug dose. The class given is functional, tissue-based. Put shortly: as §6
Test [19] relates to MCF7. In words: Effect on [3H]thymidine incorporation into MCF-7 human breast cancer cells at 1x10E-6M. The class given is functional. Put shortly: as §3
Test [20] deals with T2, Androgen receptor (Mus musculus). In words: Inhibition of seminal vesicle weight in intact mice at 100 ug.
Test [21] shares this target. In words: Relative effect on seminal vesicle weight in adult and castrated mice at 1000 ug dose. The test is classed as functional, tissue-based. Put shortly:
as §6

Test [22] has as its target T1, Estrogen receptor (Mus musculus). In words: Estrogenic activity in uterotrophic assay in immature mice at 50.0 ug subcutaneous dose. The test is classed as functional. In outline:
as §5

T1 sequence (O08537 whole entry, looked up): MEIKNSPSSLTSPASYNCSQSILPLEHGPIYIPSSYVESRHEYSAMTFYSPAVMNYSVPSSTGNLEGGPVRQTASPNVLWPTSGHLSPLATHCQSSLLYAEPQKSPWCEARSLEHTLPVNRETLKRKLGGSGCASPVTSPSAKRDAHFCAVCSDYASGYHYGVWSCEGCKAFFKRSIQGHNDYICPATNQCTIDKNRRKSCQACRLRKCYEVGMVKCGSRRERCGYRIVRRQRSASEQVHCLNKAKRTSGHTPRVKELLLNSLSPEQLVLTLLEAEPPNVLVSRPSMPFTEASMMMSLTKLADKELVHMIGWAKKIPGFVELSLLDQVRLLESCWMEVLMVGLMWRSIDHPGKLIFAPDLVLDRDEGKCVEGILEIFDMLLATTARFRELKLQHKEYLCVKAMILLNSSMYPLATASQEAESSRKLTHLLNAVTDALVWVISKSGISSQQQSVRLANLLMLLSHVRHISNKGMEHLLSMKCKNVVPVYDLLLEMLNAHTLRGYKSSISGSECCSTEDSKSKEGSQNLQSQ
T1 sequence (P19785 whole entry, looked up): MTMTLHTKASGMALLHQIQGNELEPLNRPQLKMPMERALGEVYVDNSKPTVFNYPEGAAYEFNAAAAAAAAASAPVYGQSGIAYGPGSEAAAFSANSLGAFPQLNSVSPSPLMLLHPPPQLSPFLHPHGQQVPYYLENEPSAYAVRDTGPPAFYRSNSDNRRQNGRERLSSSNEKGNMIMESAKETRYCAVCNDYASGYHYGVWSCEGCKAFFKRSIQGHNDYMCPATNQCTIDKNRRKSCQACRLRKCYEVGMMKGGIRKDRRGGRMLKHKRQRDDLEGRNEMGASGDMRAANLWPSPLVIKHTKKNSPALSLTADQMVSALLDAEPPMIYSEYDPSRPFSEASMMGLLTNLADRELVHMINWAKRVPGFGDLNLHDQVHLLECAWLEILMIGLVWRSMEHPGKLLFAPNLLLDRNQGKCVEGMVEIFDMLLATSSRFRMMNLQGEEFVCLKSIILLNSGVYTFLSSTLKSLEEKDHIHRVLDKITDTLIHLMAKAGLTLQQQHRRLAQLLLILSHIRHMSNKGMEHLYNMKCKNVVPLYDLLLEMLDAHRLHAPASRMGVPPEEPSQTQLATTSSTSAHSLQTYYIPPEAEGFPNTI

With `CCC1Cc2cc(OC(C)=O)ccc2-c2cc3cc(OC(C)=O)ccc3n21` (configuration not stated), the T/C in the test with MDA-MB-231 [1] was determined as 4%; in the test on MDA-MB-231 [4] it was 4%; in the test with MCF7 [6] it was 63%; in the test with MDA-MB-231 [8], 4%; in the test with MDA-MB-231 [10], 4%; in the test with MCF7 [11], 2%. Besides, the T/C in the test with MCF7 [12] was 8%; in the test on MCF7 [14] it was 45%; with MCF7 [19], 25%. Besides, the RBA in test [2] stood at 17. Further, the inhibition in test [3] is 7.2%; in test [5], 42%; in [16] it was 34.1%; in test [20], 67%. Besides, the Effect in test [7] is 52.3; in [9], 51; in test [13] it was 18.5; in test [15] it was 42.6; in [22] it was 45.7. The Relative seminal vesicle weight in [17] was 132; in test [18], 187; in [21], 38.3.
